Laboratory results published in ChEMBL document CHEMBL4261499, “Chiral disubstituted piperidinyl ureas: a class of dual diacylglycerol lipase-α and ABHD6 inhibitors” (Medchemcomm, 2017).
pIC50: −log10 of the molar value. The source made the active and inactive calls. The calls are words filed in the database; no cut-off is given here.

Legend:
[1] = molecular target: T1, Diacylglycerol lipase-alpha (Homo sapiens, UniProt Q9Y4D2); assay: Inhibition of recombinant human DAGLalpha expressed in HEK293 cells using PNP-butyrate as substrate pretreated for 20 to 30 mins followed by substrate addition measured every 60 secs for 20 mins by colorimetric method; type: cell-based
T1 sequence (Q9Y4D2 whole entry): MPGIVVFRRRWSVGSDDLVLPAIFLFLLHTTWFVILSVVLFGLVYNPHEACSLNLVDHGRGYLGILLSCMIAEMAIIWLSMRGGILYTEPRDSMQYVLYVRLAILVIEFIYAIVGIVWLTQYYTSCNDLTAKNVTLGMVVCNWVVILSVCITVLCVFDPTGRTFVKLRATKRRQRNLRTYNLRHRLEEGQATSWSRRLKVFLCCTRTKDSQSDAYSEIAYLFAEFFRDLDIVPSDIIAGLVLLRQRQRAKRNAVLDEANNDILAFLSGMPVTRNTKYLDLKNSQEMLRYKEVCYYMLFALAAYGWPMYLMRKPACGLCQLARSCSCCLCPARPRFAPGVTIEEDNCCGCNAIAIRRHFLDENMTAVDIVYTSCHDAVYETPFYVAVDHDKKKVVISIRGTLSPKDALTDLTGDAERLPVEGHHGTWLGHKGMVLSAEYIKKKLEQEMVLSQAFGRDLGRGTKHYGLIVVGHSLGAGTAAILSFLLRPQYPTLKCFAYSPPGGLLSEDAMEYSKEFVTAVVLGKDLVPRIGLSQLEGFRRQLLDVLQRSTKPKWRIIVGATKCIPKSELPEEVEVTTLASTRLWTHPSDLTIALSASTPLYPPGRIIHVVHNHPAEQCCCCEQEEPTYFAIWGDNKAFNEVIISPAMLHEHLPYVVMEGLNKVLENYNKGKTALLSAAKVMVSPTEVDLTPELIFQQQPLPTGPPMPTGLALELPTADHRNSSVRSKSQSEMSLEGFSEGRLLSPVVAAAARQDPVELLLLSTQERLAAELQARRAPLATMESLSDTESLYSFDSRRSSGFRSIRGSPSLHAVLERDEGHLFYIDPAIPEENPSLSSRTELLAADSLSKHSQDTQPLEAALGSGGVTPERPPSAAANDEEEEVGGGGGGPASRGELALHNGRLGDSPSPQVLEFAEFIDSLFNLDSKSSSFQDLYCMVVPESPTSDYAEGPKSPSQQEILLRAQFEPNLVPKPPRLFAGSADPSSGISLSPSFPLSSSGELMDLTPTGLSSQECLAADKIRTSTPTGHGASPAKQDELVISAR
In short: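 Membrane fraction from HEK293T cells transiently transfected with human DAGLα (PEI transfection, harvested at 72 h). Membranes used at 0.05 μg μL-1 final protein in 50 mM HEPES pH 7.2. Colorimetric readout of para-nitrophenylbutyrate hydrolysis. pIC50 ± SEM.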

[2] = molecular target: T2, Monoacylglycerol lipase ABHD6 (Mus musculus) (UniProt Q8R2Y0); assay: Inhibition of MB064 labelling of ABHD6 in mouse brain homogenates at 10 uM pretreated for 30 mins followed by MB064 addition and measured after 20 mins by activity based protein profiling assay relative to control; type: tissue-based
T2 sequence (whole entry): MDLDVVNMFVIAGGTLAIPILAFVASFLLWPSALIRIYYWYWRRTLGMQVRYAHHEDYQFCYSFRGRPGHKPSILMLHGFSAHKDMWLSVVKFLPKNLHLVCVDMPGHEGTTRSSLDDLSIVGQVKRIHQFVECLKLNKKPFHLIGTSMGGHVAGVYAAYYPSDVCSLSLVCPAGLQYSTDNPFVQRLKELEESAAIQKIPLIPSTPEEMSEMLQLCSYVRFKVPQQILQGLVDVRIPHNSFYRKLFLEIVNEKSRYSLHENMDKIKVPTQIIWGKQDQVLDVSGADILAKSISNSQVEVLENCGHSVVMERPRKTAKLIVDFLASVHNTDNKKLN
In short: (§1)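 Mouse brain membrane proteome preincubated 30 min with inhibitor (10 μM), then labelled with MB064 probe (0.25 μM, 20 min). Readout by gel-based competitive ABPP. Band intensities corrected for protein loading per lane from Coomassie staining. Means ± SEM, n = 3.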

[3] = molecular target: T3, Triacylglycerol hydrolase DDHD2 (Mus musculus) (UniProt Q80Y98); assay: Inhibition of MB064 labelling of DDHD2 in mouse brain homogenates at 10 uM pretreated for 30 mins followed by MB064 addition and measured after 20 mins by activity based protein profiling assay; type: tissue-based; in short: as §1
T3 sequence (whole entry): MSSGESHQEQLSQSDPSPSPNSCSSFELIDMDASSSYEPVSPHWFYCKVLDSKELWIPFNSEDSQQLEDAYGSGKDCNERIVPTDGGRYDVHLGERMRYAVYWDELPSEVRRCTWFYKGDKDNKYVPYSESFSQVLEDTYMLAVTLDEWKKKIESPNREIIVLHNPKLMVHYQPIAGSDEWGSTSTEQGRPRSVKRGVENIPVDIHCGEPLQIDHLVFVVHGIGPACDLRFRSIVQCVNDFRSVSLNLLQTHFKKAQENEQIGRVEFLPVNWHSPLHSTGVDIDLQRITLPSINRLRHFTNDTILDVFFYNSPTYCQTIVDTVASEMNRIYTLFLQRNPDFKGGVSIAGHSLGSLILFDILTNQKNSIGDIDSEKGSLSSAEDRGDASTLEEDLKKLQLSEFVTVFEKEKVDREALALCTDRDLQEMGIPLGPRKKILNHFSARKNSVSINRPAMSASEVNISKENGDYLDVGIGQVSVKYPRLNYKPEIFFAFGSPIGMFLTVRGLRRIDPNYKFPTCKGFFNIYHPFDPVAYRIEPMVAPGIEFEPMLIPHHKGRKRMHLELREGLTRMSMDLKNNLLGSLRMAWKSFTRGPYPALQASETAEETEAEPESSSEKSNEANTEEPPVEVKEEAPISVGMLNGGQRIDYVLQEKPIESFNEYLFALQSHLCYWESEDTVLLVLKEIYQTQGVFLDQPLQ

Row | SMILES | pIC50 [1] | inhibition [2] | inhibition [3]
1 | O=C(N1C[C@@H](O)C=C[C@@H]1COCc1ccccc1)n1cc(-c2ccc(-c3ccccc3)cc2)nn1 | 7.50 | 95% | Active
2 | O=C(N1CCC=C[C@@H]1COCc1ccccc1)n1cc(-c2ccc(-c3ccccc3)cc2)nn1 | 7.60 | 96% | Active
3 | O=C(N1CCCC[C@@H]1COCc1ccccc1)n1cc(-c2ccc(-c3ccccc3)cc2)nn1 | 7.10 | 96% | Active
4 | O=C(N1CCC=C[C@@H]1COCc1ccccc1)n1cc(-c2ccc([N+](=O)[O-])cc2)nn1 | 7.80 | 93% | Active
5 | O=C(N1CCC=C[C@@H]1COCc1ccccc1)n1cc(-c2ccc(Oc3ccccc3)cc2)nn1 | 7.60 | 86% | Active
6 | O=C(N1CCC=C[C@@H]1COCc1ccccc1)n1cc(-c2ccccc2)nn1 | 6.80 | 89% | Active
7 | O=C(N1CCC=C[C@@H]1COCc1ccccc1)n1cc(-c2ccc(Br)cc2)nn1 | 7.80 | 94% | Active
